In publication PMC12138108 (Acta Pharmaceutica Sinica. B, 2025):

Legend:
[1] = Cytotoxicity on HepAD38 cells by cytopathic effect; type: cell-based, Human; conditions: human, HepAD38 cells, CC50, reduction of viability of HepAD38 cells by 50%, CPE method (Table 2)
Summary of the method: (§1)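 HepAD38 cells (tetracycline-inducible HBV) were maintained in DMEM with 10% FBS, 1 µg/mL tetracycline and 400 µg/mL G-418. Cells were plated overnight, then given serial dilutions of test compound without tetracycline. Cytotoxicity was read by the cytopathic effect method. CC50 is the concentration cutting viability by 50%, calculated by the Reed & Muench method.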

[2] = molecular target: HBV core protein (HBC) (Hepatitis B virus genotype D subtype ayw, UniProt P03146); assay: HBC degradation in HepAD38 cells by Western blot; type: cell-based; conditions: for HBC degradation activity (Western blot): tet-, maximum non-toxic concentration, 72 h
[3] = tested on: HBV DNA replication in HepAD38 cells; assay: In vitro anti-HBV assay in HepAD38 cells; type: cell-based, Hepatitis B virus (HBV); conditions: reduction of HBV DNA by 50% in HepAD38 cells, qPCR, 4 days incubation (Table 2)
Summary of the method: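 HepAD38 cells were plated overnight, then exposed to serially diluted test compound without tetracycline for 4 days. Cytoplasmic HBV core DNA was extracted and quantified by real-time PCR. EC50 is relative to mock-treated controls, calculated by the Reed & Muench method.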

[4] = tested on: HepAD38 cells; assay: Cytotoxicity on HepAD38 cells by cytopathic effect; type: cell-based, Human
Summary of the method: as §1

[5] = tested on: 11 CpAMs-resistant mutant HBC (P25A, P25G, D29L, D29W, T33N, I105F, I105W, I105Y, T109A, V124W, V124F); assay: Degradation of CpAMs-resistant mutant HBC in transfected HepG2 cells; type: cell-based, Hepatitis B virus (HBV); conditions: 18 h, HyT-S7 6, NVR 3-778 3, 3TC 1 μmol/L
Summary of the method: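 HepG2 cells at about 80% confluence were transfected with 0.25 µg plasmid. The pCMV-HBC-derived plasmids carried P25A, P25G, D29A/D29L, D29W, T33N, I105F, I105W, I105Y or T109A; pHBV1.3-derived plasmids carried V124F/V124W. At 6 h post-transfection, medium was replaced with fresh medium or test compound (6 µmol/L) or comparators (1–3 µmol/L) for 18 h. Intracellular core protein was detected by Western blot against a GAPDH/β-actin loading control, with chemiluminescence read-out.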

[6] = Hepatitis B virus, HePAD38, 96 h

O=C(COCCNC(=O)C(c1ccccc1)c1ccccc1)NC1CCN(S(=O)(=O)c2cc(C(=O)Nc3cc(F)c(F)c(F)c3)ccc2F)CC1 [HyT-S10, 3-((4-(2-(2-(2,2-Diphenylacetamido)ethoxy)acetamido)piperidin-1-yl)sulfonyl)-4-fluoro-N-(3,4,5-trifluorophenyl)benzamide]
CC50 [1]: 20 µM
HBC degradation activity (Western blot) [2]: still retains some degradation activity
EC50 [3, 6]: 0.26 µM

N^1-(Bicyclo[2.2.1]hept-2-en-1-ylmethyl)-N^6-(1-((2-fluoro-5-((3,4,5-trifluorophenyl)carbamoyl)phenyl)sulfonyl)piperidin-4-yl)adipamide [HyT-S12]
CC50 ([4]; reduction of viability of HepAD38 cells by 50%, CPE method (Table 2)): 28.8 µM
EC50 [3]: 0.22 µM

CC(C)[C@@H]1CC[C@@H](C)C[C@H]1OCC(=O)NCCOCC(=O)NC1CCN(S(=O)(=O)c2cc(C(=O)Nc3cc(F)c(F)c(F)c3)ccc2F)CC1 [HyT-S14, 4-Fluoro-3-((4-(2-(2-(2-(((1R,2S,5R)-2-isopropyl-5-methylcyclohexyl)oxy)acetamido)ethoxy)acetamido)piperidin-1-yl)sulfonyl)-N-(3,4,5-trifluorophenyl)benzamide]
CC50 [1]: 11.6 µM
HBC degradation activity (Western blot) [2]: still retains some degradation activity
EC50 [3, 6]: 0.29 µM

CC(C)(C)OC(=O)/N=C(\NCCC[C@H](NC(=O)OC(C)(C)C)C(=O)NCCOCC(=O)NC1CCN(S(=O)(=O)c2cc(C(=O)Nc3cc(F)c(F)c(F)c3)ccc2F)CC1)NC(=O)OC(C)(C)C [HyT-S15, 2-Methylpropan-2-yl {[(6E,11S)-18-({1-[(2-fluoro-5-{[(3,4,5-trifluorophenyl)amino]carbonyl}phenyl)dioxo-λ6-sulfanyl]hexahydropyridin-4-yl}amino)-2,2-dimethyl-11-({[(2-methylprop-2-yl)oxy]carbonyl}amino)-4,12,18-trioxo-3,16-dioxa-5,7,13-triazaoctadecan-6-ylidene]amino}methanoate]
CC50 [1]: 60 µM
maximum non-toxic concentration by CPE method ([4]; HepAD38 cells, concentration used in the degradation test): 20 µmol/L
HBC degradation activity (Western blot) [2]: still retains some degradation activity
EC50 [3, 6]: 0.45 µM

CC(C)Cc1ccc([C@H](C)C(=O)NCCOCC(=O)NC2CCN(S(=O)(=O)c3cc(C(=O)Nc4cc(F)c(F)c(F)c4)ccc3F)CC2)cc1 [HyT-S13, (S)-4-Fluoro-3-((4-(2-(2-(2-(4-isobutylphenyl)propanamido)ethoxy)acetamido)piperidin-1-yl)sulfonyl)-N-(3,4,5-trifluorophenyl)benzamide]
CC50 [1]: 11.6 µM
HBC degradation activity (Western blot) [2]: still retains some degradation activity
EC50 [3, 6]: 0.59 µM

Nc1ccn([C@@H]2CS[C@H](CO)O2)c(=O)n1 [3TC, lamivudine]
degradation of 11 mutant types of HBC [5]: neither NVR 3-778 nor 3TC showed any degradation effect

O=C(CC1c2ccccc2-c2ccccc21)NCCOCC(=O)NC1CCN(S(=O)(=O)c2cc(C(=O)Nc3cc(F)c(F)c(F)c3)ccc2F)CC1 [HyT-S11, 3-((4-(2-(2-(2-(9H-Fluoren-9-yl)acetamido)ethoxy)acetamido)piperidin-1-yl)sulfonyl)-4-fluoro-N-(3,4,5-trifluorophenyl)benzamide]
CC50 [1]: 34.6 µM
HBC degradation activity (Western blot) [2]: still retains some degradation activity
EC50 [3, 6]: 0.21 µM

NCCOCC(=O)NC1CCN(S(=O)(=O)c2cc(C(=O)Nc3cc(F)c(F)c(F)c3)ccc2F)CC1 [SP-O-7, 3-((4-(2-(2-Aminoethoxy)acetamido)piperidin-1-yl)sulfonyl)-4-fluoro-N-(3,4,5-trifluorophenyl)benzamide]
HBC degradation (Western blot) ([2]; 20 μmol/L, 24 h): unable to induce degradation of HBC
